ChEMBL document CHEMBL1126159, “A novel class of enkephalinase inhibitors containing a C-terminal sulfo group” (J Med Chem, 1992)
pIC50: −log10 of the molar value.

Assays:
Neprilysin [1] = target: T1, Neprilysin (Rattus norvegicus, UniProt P07861); assay: The compound was tested in vitro for its inhibitory activity against Enkephalinase enzyme
T1 sequence (P07861 whole entry): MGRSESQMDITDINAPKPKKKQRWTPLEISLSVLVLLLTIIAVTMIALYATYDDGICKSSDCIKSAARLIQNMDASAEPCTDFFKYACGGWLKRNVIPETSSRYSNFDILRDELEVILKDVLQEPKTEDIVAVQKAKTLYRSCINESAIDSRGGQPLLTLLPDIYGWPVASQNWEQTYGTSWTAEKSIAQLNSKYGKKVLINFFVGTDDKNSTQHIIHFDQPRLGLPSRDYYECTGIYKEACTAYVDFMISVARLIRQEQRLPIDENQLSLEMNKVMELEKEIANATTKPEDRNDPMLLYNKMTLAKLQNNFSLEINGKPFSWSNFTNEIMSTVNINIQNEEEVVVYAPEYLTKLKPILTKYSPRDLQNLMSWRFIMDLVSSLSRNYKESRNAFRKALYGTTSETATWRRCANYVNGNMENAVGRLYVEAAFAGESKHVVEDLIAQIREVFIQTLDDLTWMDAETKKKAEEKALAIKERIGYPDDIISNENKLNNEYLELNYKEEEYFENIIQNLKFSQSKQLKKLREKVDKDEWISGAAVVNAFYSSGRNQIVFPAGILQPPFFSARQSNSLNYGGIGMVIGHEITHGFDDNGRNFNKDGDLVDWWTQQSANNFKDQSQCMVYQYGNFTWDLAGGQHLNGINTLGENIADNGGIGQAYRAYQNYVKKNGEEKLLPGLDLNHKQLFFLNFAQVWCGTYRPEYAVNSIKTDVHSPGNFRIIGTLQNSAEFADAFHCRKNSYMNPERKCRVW
Method in brief: (§1)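 Rat striatal membranes (male Std:Wistar) were solubilized with 1% Triton X-100 in 50 mM Tris-HCl pH 7.7 and fractionated on DEAE-cellulose; the enkephalin dipeptidylcarboxypeptidase fraction served as enzyme. IC50 by log-probit from 3–4 concentrations, run 2–3 times.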

[2] = target: T2, Angiotensin-converting enzyme (Oryctolagus cuniculus, UniProt P12822); assay: In vitro inhibitory activity against Angiotensin I converting enzyme from rabbit lung
T2 sequence (P12822 whole entry): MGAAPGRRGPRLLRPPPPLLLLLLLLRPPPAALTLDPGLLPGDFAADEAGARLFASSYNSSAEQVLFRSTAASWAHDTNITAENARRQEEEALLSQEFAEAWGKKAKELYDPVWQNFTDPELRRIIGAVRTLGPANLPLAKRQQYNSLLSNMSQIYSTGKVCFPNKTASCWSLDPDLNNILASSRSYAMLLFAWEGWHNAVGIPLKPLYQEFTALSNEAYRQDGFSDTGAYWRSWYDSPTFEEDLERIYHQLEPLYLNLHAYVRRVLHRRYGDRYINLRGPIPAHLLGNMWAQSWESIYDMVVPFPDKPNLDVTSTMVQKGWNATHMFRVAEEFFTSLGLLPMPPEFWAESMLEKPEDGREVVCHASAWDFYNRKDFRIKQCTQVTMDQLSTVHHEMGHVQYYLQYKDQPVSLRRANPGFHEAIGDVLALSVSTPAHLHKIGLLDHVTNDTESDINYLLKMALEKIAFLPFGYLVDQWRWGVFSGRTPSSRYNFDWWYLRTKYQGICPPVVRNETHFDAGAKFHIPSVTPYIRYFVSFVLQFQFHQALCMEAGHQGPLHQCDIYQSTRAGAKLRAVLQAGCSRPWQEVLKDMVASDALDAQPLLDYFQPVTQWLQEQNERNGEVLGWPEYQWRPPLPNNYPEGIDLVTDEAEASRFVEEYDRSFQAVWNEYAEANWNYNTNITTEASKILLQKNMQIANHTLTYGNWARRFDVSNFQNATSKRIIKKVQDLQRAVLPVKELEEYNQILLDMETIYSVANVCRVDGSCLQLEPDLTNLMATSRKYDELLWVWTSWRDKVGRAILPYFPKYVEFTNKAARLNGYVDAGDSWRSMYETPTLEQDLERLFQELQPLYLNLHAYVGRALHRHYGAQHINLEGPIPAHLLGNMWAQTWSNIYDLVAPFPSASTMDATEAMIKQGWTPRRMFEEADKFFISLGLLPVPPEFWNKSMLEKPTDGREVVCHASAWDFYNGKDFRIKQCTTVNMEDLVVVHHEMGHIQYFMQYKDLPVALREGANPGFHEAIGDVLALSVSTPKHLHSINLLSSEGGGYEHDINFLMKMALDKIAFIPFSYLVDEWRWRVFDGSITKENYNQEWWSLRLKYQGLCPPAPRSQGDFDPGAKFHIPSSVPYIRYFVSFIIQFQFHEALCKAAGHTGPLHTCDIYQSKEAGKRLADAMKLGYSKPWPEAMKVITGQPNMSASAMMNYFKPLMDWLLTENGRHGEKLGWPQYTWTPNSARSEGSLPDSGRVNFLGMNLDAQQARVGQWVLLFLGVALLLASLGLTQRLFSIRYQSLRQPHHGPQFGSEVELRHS
Method in brief: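 Enzyme source was rabbit lung ACE. The inhibition procedure followed an earlier published method.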

Neprilysin [3] = target: T1, Neprilysin; assay: In vitro inhibitory activity against enkephalinase enzyme from rat.
Method in brief: as §1, with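 “enzyme. […] Reaction was stopped with 0.2 N HCl, products separated on Porapak Q, and [3H]Tyr-Gly-Gly measured.” for “enzyme.”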

[4] = target: T2, Angiotensin-converting enzyme; assay: In vitro inhibitory activity against angiotensin I converting enzyme (ACE) from rabbit lung
Mus musculus [5] = assay: The compound was tested for administrating the compound intracisternally; assay type: functional
Method in brief: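 Female ddY mice (18–22 g) received 10 µL aqueous solution intracisternally 1 min before ip phenylbenzoquinone (0.03% in 5% aqueous EtOH, 10 mL/kg). Writhes were counted for 15 min starting 5 min after phenylbenzoquinone. Mice with behavioural change after injection were excluded. More than 50% reduction versus vehicle control counted as effective; ED50 given with 95% confidence limits.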

Mus musculus [6] = assay: The compound was tested for administrating the compound intravenously; assay type: functional; settings: iv
Method in brief: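 Female ddY mice (18–22 g) were dosed iv 5 min before ip phenylbenzoquinone (0.03% in 5% aqueous EtOH, 10 mL/kg). Writhes were counted for 15 min starting 5 min after phenylbenzoquinone. More than 50% reduction versus vehicle control counted as effective; ED50 given with 95% confidence limits.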

O=C(Nc1ccc(S(=O)(=O)O)cc1)C(CS)Cc1ccc([N+](=O)[O-])cc1 (stereo unspecified)
pIC50 (Neprilysin [1]): 7.85

O=C(Nc1cccc(S(=O)(=O)O)c1)C(CS)Cc1ccccc1 (stereo unspecified)
pIC50 [2]: 3.54
pIC50 (Neprilysin [3]): 9.57

CC(C)CC(CS)C(=O)NCCS(=O)(=O)O (stereo unspecified)
pIC50 (Neprilysin [1]): 8.28

O=C(Nc1ccc(S(=O)(=O)O)cc1)C(CS)Cc1ccccc1 (stereo unspecified)
pIC50 [2]: 3.68
pIC50 (Neprilysin [3]): 8.77

O=C(Nc1ccc(S(=O)(=O)O)cc1)C(CS)Cc1ccc(C(F)(F)F)cc1 (stereo unspecified)
pIC50 (Neprilysin [3]): 6.82

O=C(Nc1ccc(S(=O)(=O)O)cc1)C(CS)Cc1cccc2ccccc12 (stereo unspecified)
pIC50 (Neprilysin [3]): 7.47

O=C(C(CS)Cc1ccccc1)N(CCS(=O)(=O)O)C1CC1 (stereo unspecified)
pIC50 (Neprilysin [3]): 5.38

Cc1ccc(CC(CS)C(=O)NCCS(=O)(=O)O)cc1 (stereo unspecified)
pIC50 (Neprilysin [3]): 8.51

CN(C)c1ccc(CC(CS)C(=O)Nc2ccc(S(=O)(=O)O)cc2)cc1 (stereo unspecified)
pIC50 (Neprilysin [3]): 7.85

COc1ccc(CC(CS)C(=O)Nc2ccc(S(=O)(=O)O)cc2)cc1 (stereo unspecified)
pIC50 (Neprilysin [3]): 8.49

Cc1ccc(CC(CS)C(=O)Nc2cccc(S(=O)(=O)O)c2)cc1 (stereo unspecified)
pIC50 (Neprilysin [3]): 8.60

O=C(NCCCS(=O)(=O)O)C(CS)Cc1ccccc1 (stereo unspecified)
pIC50 (Neprilysin [3]): 8.27

O=C(Nc1ccc(S(=O)(=O)O)c2ccccc12)C(CS)Cc1ccccc1 (stereo unspecified)
pIC50 [4]: 4.43
pIC50 (Neprilysin [1]): 8.13

O=C(NCCS(=O)(=O)O)C(CS)Cc1cccc2ccccc12 (stereo unspecified)
pIC50 (Neprilysin [3]): 8.08

O=C(Nc1ccccc1S(=O)(=O)O)C(CS)Cc1ccccc1 (stereo unspecified)
pIC50 (Neprilysin [3]): 6.85

O=C(NCCS(=O)(=O)[O-])[C@H](CS)Cc1ccccc1.[Na+]
pIC50 [2]: 3.13
ED50 (Mus musculus [5]): 17.7 µg mouse-1
pIC50 (Neprilysin [3]): 8.36
ED50 (Mus musculus [6]): 43.3 mg/kg

O=C(Nc1ccc(S(=O)(=O)O)cc1)C(CS)CCCc1ccccc1 (stereo unspecified)
pIC50 (Neprilysin [3]): 6.96

O=C(Nc1ccc(S(=O)(=O)O)cc1)C(CS)Cc1noc2ccccc12 (stereo unspecified)
pIC50 (Neprilysin [3]): 7.92

O=C(NCc1ccc(S(=O)(=O)O)cc1)C(CS)Cc1ccccc1 (stereo unspecified)
pIC50 (Neprilysin [3]): 7.96

O=C(NCCS(=O)(=O)[O-])[C@@H](CS)Cc1ccccc1.[Na+]
pIC50 [2]: 3.37
ED50 (Mus musculus [5]): 11.8 µg mouse-1
pIC50 (Neprilysin [3]): 9.09
ED50 (Mus musculus [6]): 8.5 mg/kg

O=C(NCCS(=O)(=O)[O-])C(CS)Cc1ccccc1.[Na+] (stereo unspecified)
pIC50 [2]: 3.14
ED50 (Mus musculus [5]): 20 µg mouse-1
pIC50 (Neprilysin [3]): 8.82
ED50 (Mus musculus [6]): 18 mg/kg

O=C(Nc1ccc(S(=O)(=O)O)cc1)C(CS)Cc1cccnc1 (stereo unspecified)
pIC50 (Neprilysin [3]): 7.48

O=C(NCS(=O)(=O)O)C(CS)Cc1ccccc1 (stereo unspecified)
pIC50 [2]: 4.92
pIC50 (Neprilysin [3]): 8.66

O=C(NCCS(=O)(=O)O)C(CS)CCCc1ccccc1 (stereo unspecified)
pIC50 (Neprilysin [3]): 7.96

CN(CCS(=O)(=O)O)C(=O)C(CS)Cc1ccccc1 (stereo unspecified)
pIC50 (Neprilysin [3]): 6.31

O=C(Nc1ccc(S(=O)(=O)O)cc1)C(CS)Cc1ccc(F)cc1 (stereo unspecified)
pIC50 (Neprilysin [3]): 8.30

CC(C)CC(NC(=O)C(CS)Cc1ccccc1)S(=O)(=O)O (stereo unspecified)
pIC50 (Neprilysin [3]): 6.60

CC(C)CC(CS)C(=O)Nc1cccc(S(=O)(=O)O)c1 (stereo unspecified)
pIC50 (Neprilysin [3]): 8.62

CC(NC(=O)C(CS)Cc1ccccc1)S(=O)(=O)O (stereo unspecified)
pIC50 (Neprilysin [3]): 7.51

COc1ccc(CC(CS)C(=O)NCCS(=O)(=O)O)cc1 (stereo unspecified)
pIC50 (Neprilysin [3]): 8.36

CC(C)CC(CS)C(=O)Nc1ccc(S(=O)(=O)O)cc1 (stereo unspecified)
pIC50 (Neprilysin [3]): 9.05

CN(C)c1ccc(CC(CS)C(=O)NCCS(=O)(=O)O)cc1 (stereo unspecified)
pIC50 (Neprilysin [3]): 7.43

O=C(NCCS(=O)(=O)O)C(CS)Cc1ccc([N+](=O)[O-])cc1 (stereo unspecified)
pIC50 (Neprilysin [1]): 7.77

O=C(Nc1ccc(S(=O)(=O)O)cc1)C(CS)Cc1ccc(-c2ccccc2)cc1 (stereo unspecified)
pIC50 (Neprilysin [3]): 7.28

Cc1ccc(CC(CS)C(=O)Nc2ccc(S(=O)(=O)O)cc2)cc1 (stereo unspecified)
pIC50 (Neprilysin [3]): 8.96

O=C(NCCS(=O)(=O)O)C(CS)Cc1ccc(F)cc1 (stereo unspecified)
pIC50 (Neprilysin [3]): 8.46

O=C(O)CNC(=O)C(CS)Cc1ccccc1 (stereo unspecified) [THIORPHAN]
ED50 (Mus musculus [5]): 17 µg mouse-1
ED50 (Mus musculus [6]): 72 mg/kg
